Only a selection was taken, and hits are over-represented in it overall.
HSF1 activator – increases HSF-1 driven luciferase reporter signal | AID 504408 | 1.7% of 300,000 active | NIH3T3-HGL HSF-1 luciferase reporter, MG132, 8 h; 100% = twice DMSO control signal | activation, % at 9 µM;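 active = mean replicate activation of at least 50% with a set share of replicates each reaching 50%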
T cruzi repl – blocks replication of Trypanosoma cruzi; inhibition, % (test concentration not listed); T. cruzi beta-gal in NIH3T3, luminescence, 90 h; 1.4% of 300,000 active;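 active = mean inhibition across valid replicates above about 55%, limit read from the data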;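 note: signal also drops with host cell toxicity which is not excluded here; higher percent means less beta-gal luminescence so fewer parasites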
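Assay system: NIH/3T3 host cells with β-galactosidase reporter T. cruzi; input: 5,000 host fibroblasts per well; compound: single 50 nL compound addition per well in DMSO; timing: ≥90 h infection period, 3 h prior cell attachment; measured by: GalScreen β-gal luminescence, detergent lysis, 60 min; evaluation: percent inhibition of parasite-derived β-gal signal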
Lmaj promast – reduces viability of Leishmania major promastigotes. resazurin fluorescence viability. inhibition, % at 10 µM. 9% of 200,000 active. AID 1063; in the data active = inhibition above about 50%;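 note: promastigotes grown with compound for 44 hours at 28 °C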
HSF1 inh – HSF1 inhibition; NIH3T3-HGL HSE-luciferase, MG132-induced, luminescence 8 h; active compounds read low; activity change, negative = inhibition, % at 7.5 µM (by protocol); 0.77% of 300,000 active;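 active = more than half of replicate wells show activity change below -50%, luminescence cut by over half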;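 note: luciferase reports HSF-1 transcriptional activity via heat shock element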
Hsp70 act – switches on Hsp70 transcription | HeLa Hsp70 promoter luciferase reporter, luminescence; scaled: vehicle 0, proteasome-inhibitor control 100% | activation, % at 10 µM | 0.04% of 200,000 active | AID 1203;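 active = activation above the mean across all tested compounds plus 3 SD, cutoff set per campaign, cut at about 5.5% in these data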
A number is an active result.

`Cc1ccc(NCc2ccc(O)c3ncccc23)cc1` gave HSF1 activator inactive, T cruzi repl inactive, Lmaj promast inactive, HSF1 inh inactive and Hsp70 act inactive.
`Cc1nc(NC(=O)c2ccccc2)sc1-c1csc(N)n1` gave HSF1 activator inactive, T cruzi repl inactive, Lmaj promast inactive, HSF1 inh inactive and Hsp70 act inactive.
Screening COc1cc(CNCCCN2CCOCC2)c(Br)cc1OCC(=O)Nc1ccccc1C returned HSF1 activator inactive, T cruzi repl inactive, Lmaj promast 57.3, HSF1 inh inactive and Hsp70 act inactive.
`N#C/C(=C\c1cn(Cc2ccc(F)cc2)c2ccccc12)C(=O)NCc1ccco1` gave HSF1 activator inactive, T cruzi repl inactive, Lmaj promast inactive, HSF1 inh inactive and Hsp70 act inactive.
COc1ccccc1C(=O)Nc1ccc(C)cc1C(=O)c1ccccc1 was read as HSF1 activator inactive, T cruzi repl inactive, Lmaj promast inactive, HSF1 inh inactive and Hsp70 act inactive.
CCOC(=O)C1CCN(Cc2cnc(Oc3ccc(Cl)cc3C)s2)CC1 was read as HSF1 activator inactive, T cruzi repl inactive, Lmaj promast 90, HSF1 inh inactive and Hsp70 act inactive.
C/C(=N\Nc1ccc([N+](=O)[O-])cc1)c1ccc(O)cc1 was read as HSF1 activator inactive, T cruzi repl inactive, Lmaj promast inactive, HSF1 inh inactive and Hsp70 act inactive.
COc1ccc(C2NC(c3ccc(OC)cc3)C(c3ccccc3)C(=O)C2c2ccccc2)cc1 (centres undefined) was read as HSF1 activator inactive, T cruzi repl inactive, Lmaj promast 98.2, HSF1 inh inactive and Hsp70 act inactive.
`COc1ccccc1NS(=O)(=O)c1cccc(NC(=O)c2nc3nc(C)cc(C)n3n2)c1` gave HSF1 activator inactive, T cruzi repl inactive, Lmaj promast 71.9, HSF1 inh inactive and Hsp70 act inactive.
`CCOc1ccc(NC(=O)C(c2ccccn2)N(C(=O)CCl)c2ccc(F)cc2)cc1` (centres undefined) gave HSF1 activator inactive, T cruzi repl inactive, Lmaj promast inactive, HSF1 inh inactive and Hsp70 act inactive.
For CN(C)CCC(=O)c1ccc(Cl)cc1 the results were HSF1 activator inactive, T cruzi repl inactive, Lmaj promast 100, HSF1 inh inactive and Hsp70 act inactive.
Screening CC(C)(CO)NC(=O)C(Cc1ccccc1)N1C(=O)c2ccccc2C1=O (centres undefined) returned HSF1 activator inactive, T cruzi repl inactive and HSF1 inh inactive.
Screening CCCS(=O)(=O)N1CCN(CC2CC3C=CC2C3)CC1 (centres undefined) returned Lmaj promast 88 and Hsp70 act inactive.
For Cc1cc(C(=O)COC(=O)CC2Sc3ccccc3NC2=O)c(C)n1-c1ccc2c(c1)OCO2 (centres undefined) the results were HSF1 activator inactive, T cruzi repl inactive, Lmaj promast 54.9, HSF1 inh inactive and Hsp70 act inactive.
`Cc1ccc2nc(C)cc(C(=O)Nc3nccs3)c2c1` gave HSF1 activator inactive, T cruzi repl inactive, Lmaj promast inactive, HSF1 inh inactive and Hsp70 act inactive.
`Cc1nc2ccccc2c2oc(C(=O)NCc3ccccn3)cc12` gave HSF1 activator 52.2, T cruzi repl inactive, Lmaj promast inactive, HSF1 inh inactive and Hsp70 act inactive.
`CCC(C(=O)NC1CC(C)(C)NC(C)(C)C1)c1ccccc1` (centres undefined) gave HSF1 activator inactive, T cruzi repl inactive and HSF1 inh inactive.
CSc1ccccc1-c1nnc(-c2ccc(Cl)cc2Cl)o1 was read as HSF1 activator 54, T cruzi repl inactive, Lmaj promast inactive, HSF1 inh inactive and Hsp70 act inactive.
For CCOC(=O)c1ccc(S(=O)(=O)N2CCN(C3CCCC3)CC2)cc1 the results were HSF1 activator inactive, T cruzi repl inactive, Lmaj promast 90, HSF1 inh inactive and Hsp70 act inactive.
CCOc1ncccc1C(=O)Nc1ccc(OC)c(S(=O)(=O)N2CCCCC2)c1 was read as HSF1 activator inactive, T cruzi repl inactive, Lmaj promast inactive, HSF1 inh inactive and Hsp70 act inactive.
`Cc1[nH]n2c(=O)c3c(nc2c1-c1ccc(Cl)cc1)CCC3` gave HSF1 activator inactive, T cruzi repl inactive, Lmaj promast 99, HSF1 inh inactive and Hsp70 act inactive.
For CCN(CC)C(=O)Cn1ccc(NC(C)=O)nc1=O the results were HSF1 activator inactive, T cruzi repl inactive and HSF1 inh inactive.
`Cc1cccc(C2c3[nH]c4ccccc4c3CCN2Cc2cccn2-c2ncccn2)c1` (centres undefined) gave HSF1 activator inactive, T cruzi repl 58, Lmaj promast 59, HSF1 inh inactive and Hsp70 act inactive.
Screening O=C(NC1(C(=O)NC2CCCC2)CCCCC1)c1ccc2c(c1)OCO2 returned HSF1 activator inactive, T cruzi repl inactive, Lmaj promast 57, HSF1 inh inactive and Hsp70 act inactive.
COc1ccc(C(=O)N/C(=C/c2cccs2)C(=O)NCCCn2ccnc2)cc1OC was read as HSF1 activator inactive, T cruzi repl inactive, Lmaj promast inactive, HSF1 inh inactive and Hsp70 act inactive.
`Cc1cccc(Nc2c([N+](=O)[O-])ccc3nonc23)c1` gave HSF1 activator inactive, T cruzi repl inactive and HSF1 inh inactive.
For O=C(Nc1ccc(Cl)c([N+](=O)[O-])c1)c1ccc(NCCCN2CCOCC2)c([N+](=O)[O-])c1 the results were HSF1 activator inactive, T cruzi repl 55, Lmaj promast inactive, HSF1 inh inactive and Hsp70 act inactive.
Screening CCSc1nnc2c(n1)[nH]c1c(C)cccc12 returned HSF1 activator inactive, T cruzi repl inactive, Lmaj promast inactive, HSF1 inh inactive and Hsp70 act inactive.
`COc1ccc(NC(=S)N2CCN(CCN=CC3=C(O)CC(c4ccccc4)CC3=O)CC2)cc1` (centres undefined) gave HSF1 activator inactive, T cruzi repl inactive, Lmaj promast 53.3, HSF1 inh inactive and Hsp70 act inactive.
For N#C/C(=C\c1ccc([N+](=O)[O-])cc1)c1nc(C2CC2)cs1 the results were HSF1 activator 57, T cruzi repl inactive, Lmaj promast inactive, HSF1 inh inactive and Hsp70 act inactive.
`CCS(=O)(=O)c1ncc(Cl)c(C(=O)Nc2ccc(S(=O)(=O)N3CCCC(C)C3)cc2)n1` (centres undefined) gave HSF1 activator inactive, T cruzi repl 56 and HSF1 inh -79.
Screening Cc1cc(=O)[nH]c(SCc2nc3ccc([N+](=O)[O-])cc3[nH]2)n1 returned HSF1 activator inactive, T cruzi repl inactive, Lmaj promast 55.3, HSF1 inh inactive and Hsp70 act inactive.
For CCOc1ccc(C(=O)CCN2CCCCC2)cc1 the results were HSF1 activator inactive, T cruzi repl inactive, Lmaj promast inactive, HSF1 inh inactive and Hsp70 act inactive.
For O=C(CSc1nnc2c(Cl)cc(C(F)(F)F)cn12)N(Cc1ccccc1)Cc1ccccc1 the results were HSF1 activator 105, T cruzi repl inactive, Lmaj promast inactive, HSF1 inh inactive and Hsp70 act inactive.
`O=C(CSc1nc(=O)n(CCCN2CCOCC2)c2c1CCCC2)Nc1cccc(F)c1` gave HSF1 activator inactive, T cruzi repl inactive and HSF1 inh inactive.

Source: PubChem BioAssay
